ChEMBL document CHEMBL1177669, “Synthesis and biological study of 3-(phenylsulfonyl)thieno[2,3-e][1,2,3]triazolo[1,5-a]pyrimidines as potent and selective serotonin 5-HT6 receptor antagonists” (Bioorg Med Chem, 2010)
pIC50: −log10 of the molar value.

target: 5-hydroxytryptamine receptor 6 (Homo sapiens, UniProt P50406); experiment: Antagonist activity at human recombinant 5HT6 receptor expressed in HEK293 cells assessed as inhibition of serotonin-induced cAMP production; type: functional, cell-based
Sequence (P50406 whole entry): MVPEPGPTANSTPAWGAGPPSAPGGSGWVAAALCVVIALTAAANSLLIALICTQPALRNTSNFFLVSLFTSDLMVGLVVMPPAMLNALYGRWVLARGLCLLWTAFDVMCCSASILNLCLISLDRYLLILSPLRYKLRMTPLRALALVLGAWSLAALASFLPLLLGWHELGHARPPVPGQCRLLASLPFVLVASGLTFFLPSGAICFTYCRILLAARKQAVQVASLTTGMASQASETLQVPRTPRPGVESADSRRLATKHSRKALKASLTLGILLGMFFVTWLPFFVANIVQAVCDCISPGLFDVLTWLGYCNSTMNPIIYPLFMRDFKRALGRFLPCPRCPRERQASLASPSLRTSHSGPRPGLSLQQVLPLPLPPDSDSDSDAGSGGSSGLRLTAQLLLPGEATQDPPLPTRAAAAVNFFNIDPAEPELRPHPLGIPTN
Outline: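 HEK293 cells stably expressing recombinant human 5-HT6R, stimulated with serotonin. cAMP from adenylyl cyclase measured by LANCE. Compounds screened at 5 and 10 μM. IC50 determined for compounds giving more than 50% inhibition of cAMP synthesis at 5 μM.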

SMILES	pIC50
CC1CCN(c2nc3c(S(=O)(=O)c4cccc(Cl)c4)nnn3c3ccsc23)CC1	5.95
COCCCNc1nc2c(S(=O)(=O)c3cc(C)ccc3C)nnn2c2ccsc12	5.89
O=S(=O)(c1cccc(Cl)c1)c1nnn2c1nc(Nc1cccc(C(F)(F)F)c1)c1sccc12	5.97
Cc1ccc(C)c(S(=O)(=O)c2nnn3c2nc(NCCCc2ccccc2)c2sccc23)c1	5.91
CCc1ccc(S(=O)(=O)c2nnn3c2nc(NC(C)C)c2sccc23)cc1	5.80
Cc1ccc(C)c(Nc2nc3c(S(=O)(=O)c4ccc(Br)cc4)nnn3c3ccsc23)c1	5.70
Cc1ccc(S(=O)(=O)c2nnn3c2nc(NC2CCCC2)c2sccc23)cc1	5.69
COCCCNc1nc2c(S(=O)(=O)c3ccc(C)c(C)c3)nnn2c2ccsc12	5.62
O=S(=O)(c1ccccc1)c1nnn2c1nc(NCc1ccc(Cl)cc1)c1sccc12	5.93
O=S(=O)(c1ccccc1)c1nnn2c1nc(Nc1ccccc1)c1sccc12	5.30
CCc1ccc(S(=O)(=O)c2nnn3c2nc(NCCCOC)c2sccc23)cc1	< 5.30
Cc1ccc(C)c(S(=O)(=O)c2nnn3c2nc(N2CCCCC2)c2sccc23)c1	5.82
Cc1cccc(Nc2nc3c(S(=O)(=O)c4ccc(C(C)C)cc4)nnn3c3ccsc23)c1C	6.00
Cc1ccc(C)c(S(=O)(=O)c2nnn3c2nc(N(C)Cc2ccccc2)c2sccc23)c1	5.83
CCN(CC)c1nc2c(S(=O)(=O)c3cccc(Cl)c3)nnn2c2ccsc12	5.91
COCCNc1nc2c(S(=O)(=O)c3ccc(C)cc3)nnn2c2ccsc12	5.83
COc1cccc(CNc2nc3c(S(=O)(=O)c4ccccc4)nnn3c3ccsc23)c1	5.86
CCc1ccc(S(=O)(=O)c2nnn3c2nc(NCCc2ccccc2)c2sccc23)cc1	5.98
O=S(=O)(c1ccccc1)c1nnn2c1nc(NCCc1ccccc1)c1sccc12	5.94
COCCNc1nc2c(S(=O)(=O)c3ccc(C)c(C)c3)nnn2c2ccsc12	5.80
COCCNc1nc2c(S(=O)(=O)c3ccc(Cl)cc3)nnn2c2ccsc12	5.66
CC(C)CCNc1nc2c(S(=O)(=O)c3ccc(C(C)C)cc3)nnn2c2ccsc12	< 5.30
COc1ccccc1CNc1nc2c(S(=O)(=O)c3ccc(Br)cc3)nnn2c2ccsc12	6.03
CCc1cccc(Nc2nc3c(S(=O)(=O)c4ccc(C)cc4)nnn3c3ccsc23)c1	5.86

The next compounds have a higher pIC50 than those just listed; values first:

pIC50	SMILES
6.11	Cc1ccc(S(=O)(=O)c2nnn3c2nc(NCc2ccco2)c2sccc23)cc1C
6.22	Cc1ccc(S(=O)(=O)c2nnn3c2nc(NCc2ccccc2Cl)c2sccc23)cc1C
6.22	O=S(=O)(c1ccccc1)c1nnn2c1nc(Nc1ccc(F)cc1)c1sccc12
6.24	CCN(Cc1ccccc1)c1nc2c(S(=O)(=O)c3ccc(Cl)cc3)nnn2c2ccsc12
6.30	Cc1ccc(S(=O)(=O)c2nnn3c2nc(NCc2ccco2)c2sccc23)cc1
6.32	O=S(=O)(c1ccc(Cl)cc1)c1nnn2c1nc(NCC1CCCO1)c1sccc12 (stereo unspecified)
6.32	O=S(=O)(c1cccc(Cl)c1)c1nnn2c1nc(NCc1ccc(F)cc1)c1sccc12
6.54	COc1ccccc1CNc1nc2c(S(=O)(=O)c3ccccc3)nnn2c2ccsc12
6.59	COCCCNc1nc2c(S(=O)(=O)c3ccccc3)nnn2c2ccsc12
6.66	Cc1ccc(S(=O)(=O)c2nnn3c2nc(NCc2cccs2)c2sccc23)cc1
6.72	COCCNc1nc2c(S(=O)(=O)c3ccccc3)nnn2c2ccsc12
6.77	O=S(=O)(c1cccc(Cl)c1)c1nnn2c1nc(NC1CCCC1)c1sccc12
6.82	CC(Nc1nc2c(S(=O)(=O)c3cccc(Cl)c3)nnn2c2ccsc12)c1ccccc1 (stereo unspecified)
6.85	O=S(=O)(c1cccc(Cl)c1)c1nnn2c1nc(NC1CCCCCC1)c1sccc12
6.96	COCCNc1nc2c(S(=O)(=O)c3cccc(Cl)c3)nnn2c2ccsc12
7.05	Cc1ccc(S(=O)(=O)c2nnn3c2nc(NCc2cccs2)c2sccc23)cc1C
7.16	O=S(=O)(c1cccc(Cl)c1)c1nnn2c1nc(NC1CCCCC1)c1sccc12
